The M2OR odorant receptor database

Assays:
Conditions in all cases: stereoisomer not certain
OR52Z1P (Homo sapiens) = OR52Z1P (Homo sapiens) (UniProt P0C646)
Outline: (§1)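 Values were gathered from published papers (main text and supplementary material), with extra details requested from the original authors when needed, and checked for typos and inconsistencies. Each receptor–molecule pair is called responsive (active) if the original authors judged the measured signal statistically different from baseline, and non-responsive (inactive) otherwise. Assay methods varied by source, often transient mammalian cell-line luciferase assays. Recorded details include cell line, G-protein, co-transfected protein and tags.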

OR56A1 (Homo sapiens) = OR56A1 (Homo sapiens) (UniProt Q8NGH5)
Outline: as §1

OR56A3 (Homo sapiens) = OR56A3 (Homo sapiens) (UniProt Q8NH54)
Outline: as §1

OR56A4 (Homo sapiens) = OR56A4 (Homo sapiens) (UniProt Q8NGH8)
Outline: as §1

OR56A5 (Homo sapiens) = OR56A5 (Homo sapiens) (UniProt P0C7T3)
Outline: as §1

OR56B1 (Homo sapiens) = OR56B1 (Homo sapiens) (UniProt Q8NGI3)
Outline: as §1

OR56B4 (Homo sapiens) = OR56B4 (Homo sapiens) (UniProt Q8NH76)
Outline: as §1

OR5A1 (Homo sapiens) = OR5A1 (Homo sapiens) (UniProt Q8NGJ0)
Outline: as §1

OR5A2 (Homo sapiens) = OR5A2 (Homo sapiens) (UniProt Q8NGI9)
Outline: as §1

OR5A1 D183N = tested on: OR5A1 D183N
Outline: as §1

Measured: odorant receptor agonist call

OR5A1 (Homo sapiens), sequence (Q8NGJ0 whole entry): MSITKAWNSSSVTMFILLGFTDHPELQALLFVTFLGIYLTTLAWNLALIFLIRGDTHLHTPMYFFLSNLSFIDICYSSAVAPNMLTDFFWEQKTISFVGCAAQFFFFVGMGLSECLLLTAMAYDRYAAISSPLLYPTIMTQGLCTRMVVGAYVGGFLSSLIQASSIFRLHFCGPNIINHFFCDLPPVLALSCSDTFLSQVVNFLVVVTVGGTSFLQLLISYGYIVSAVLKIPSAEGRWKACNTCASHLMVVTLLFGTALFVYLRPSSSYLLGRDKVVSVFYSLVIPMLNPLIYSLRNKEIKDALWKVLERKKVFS
OR56A1 (Homo sapiens), sequence (Q8NGH5 whole entry): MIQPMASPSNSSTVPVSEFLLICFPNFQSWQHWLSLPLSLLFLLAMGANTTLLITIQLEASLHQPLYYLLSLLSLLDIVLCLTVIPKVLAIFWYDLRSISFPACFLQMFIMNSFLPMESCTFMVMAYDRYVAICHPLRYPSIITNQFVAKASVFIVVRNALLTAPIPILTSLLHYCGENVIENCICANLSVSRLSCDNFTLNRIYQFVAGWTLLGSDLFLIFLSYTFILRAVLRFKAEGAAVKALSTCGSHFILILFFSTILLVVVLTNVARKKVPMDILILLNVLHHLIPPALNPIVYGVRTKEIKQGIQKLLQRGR
OR5A2 (Homo sapiens), sequence (Q8NGI9 whole entry): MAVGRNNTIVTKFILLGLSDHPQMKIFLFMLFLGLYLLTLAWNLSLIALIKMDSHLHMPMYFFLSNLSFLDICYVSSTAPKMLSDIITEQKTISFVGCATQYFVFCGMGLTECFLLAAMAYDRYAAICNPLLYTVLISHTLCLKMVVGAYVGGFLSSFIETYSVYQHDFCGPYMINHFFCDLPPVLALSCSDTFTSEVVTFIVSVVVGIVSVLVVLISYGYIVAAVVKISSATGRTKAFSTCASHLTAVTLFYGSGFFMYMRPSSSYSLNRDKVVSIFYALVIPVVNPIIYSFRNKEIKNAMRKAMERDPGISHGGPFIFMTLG
OR56B4 (Homo sapiens), sequence (Q8NH76 whole entry): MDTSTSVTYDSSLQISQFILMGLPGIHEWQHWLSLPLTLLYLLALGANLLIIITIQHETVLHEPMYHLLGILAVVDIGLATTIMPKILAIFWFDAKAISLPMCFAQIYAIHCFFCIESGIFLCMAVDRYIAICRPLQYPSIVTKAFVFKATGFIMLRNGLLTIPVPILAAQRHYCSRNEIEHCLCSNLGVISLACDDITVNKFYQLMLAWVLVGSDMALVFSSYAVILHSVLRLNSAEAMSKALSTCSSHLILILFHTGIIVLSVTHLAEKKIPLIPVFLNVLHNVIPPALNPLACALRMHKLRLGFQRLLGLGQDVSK
OR56B1 (Homo sapiens), sequence (Q8NGI3 whole entry): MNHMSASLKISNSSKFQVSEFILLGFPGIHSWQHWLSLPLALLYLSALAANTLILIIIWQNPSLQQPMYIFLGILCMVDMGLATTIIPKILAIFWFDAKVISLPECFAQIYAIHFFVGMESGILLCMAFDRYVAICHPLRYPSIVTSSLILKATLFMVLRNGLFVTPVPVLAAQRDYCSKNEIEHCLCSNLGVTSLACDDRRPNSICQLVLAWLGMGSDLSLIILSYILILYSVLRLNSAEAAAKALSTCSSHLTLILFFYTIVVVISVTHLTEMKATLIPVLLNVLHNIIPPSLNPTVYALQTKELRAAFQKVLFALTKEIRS
OR56A3 (Homo sapiens), sequence (Q8NH54 whole entry): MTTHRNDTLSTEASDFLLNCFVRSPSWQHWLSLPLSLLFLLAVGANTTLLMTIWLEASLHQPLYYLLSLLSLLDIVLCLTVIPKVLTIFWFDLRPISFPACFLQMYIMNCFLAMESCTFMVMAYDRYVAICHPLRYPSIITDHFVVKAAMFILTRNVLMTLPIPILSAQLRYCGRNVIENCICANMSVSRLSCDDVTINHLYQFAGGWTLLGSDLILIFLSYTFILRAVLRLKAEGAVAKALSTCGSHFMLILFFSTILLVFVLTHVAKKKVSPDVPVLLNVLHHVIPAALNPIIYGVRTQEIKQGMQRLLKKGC
OR56A5 (Homo sapiens), sequence (P0C7T3 whole entry): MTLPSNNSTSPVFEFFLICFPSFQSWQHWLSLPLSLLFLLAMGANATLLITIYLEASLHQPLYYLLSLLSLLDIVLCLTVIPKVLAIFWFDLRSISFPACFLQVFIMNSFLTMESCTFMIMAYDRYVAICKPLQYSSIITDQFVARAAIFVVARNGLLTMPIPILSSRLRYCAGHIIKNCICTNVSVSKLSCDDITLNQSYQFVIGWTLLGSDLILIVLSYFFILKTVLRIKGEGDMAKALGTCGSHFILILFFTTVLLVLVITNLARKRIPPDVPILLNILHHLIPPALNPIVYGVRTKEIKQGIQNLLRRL
OR52Z1P (Homo sapiens), sequence (P0C646 whole entry): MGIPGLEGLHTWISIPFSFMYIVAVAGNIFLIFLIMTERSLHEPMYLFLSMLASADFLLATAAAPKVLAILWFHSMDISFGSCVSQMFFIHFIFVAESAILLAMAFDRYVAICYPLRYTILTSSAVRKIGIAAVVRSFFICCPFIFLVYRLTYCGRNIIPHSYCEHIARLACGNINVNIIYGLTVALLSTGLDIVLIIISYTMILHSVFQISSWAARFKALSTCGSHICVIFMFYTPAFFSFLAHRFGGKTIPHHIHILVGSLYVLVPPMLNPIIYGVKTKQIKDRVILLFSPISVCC
OR5A1 D183N, sequence (as listed by the source, stated change not applied): as the sequence (Q8NGJ0 whole entry) above, with D183N counted along it
OR56A4 (Homo sapiens), sequence (Q8NGH8 whole entry): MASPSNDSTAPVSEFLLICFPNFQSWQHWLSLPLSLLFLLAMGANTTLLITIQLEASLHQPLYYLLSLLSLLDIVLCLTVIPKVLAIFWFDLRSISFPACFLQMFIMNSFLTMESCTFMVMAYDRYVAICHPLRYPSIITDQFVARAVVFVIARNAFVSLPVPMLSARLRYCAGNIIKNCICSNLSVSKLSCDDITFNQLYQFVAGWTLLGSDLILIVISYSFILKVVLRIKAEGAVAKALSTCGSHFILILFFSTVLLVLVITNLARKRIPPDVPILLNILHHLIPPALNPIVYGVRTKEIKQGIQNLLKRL

Cc1c([N+](=O)[O-])c(C)c([N+](=O)[O-])c(C(C)(C)C)c1[N+](=O)[O-]
inactive: OR52Z1P (Homo sapiens) | OR56A1 (Homo sapiens) | OR56A3 (Homo sapiens) | OR56A4 (Homo sapiens) | OR56A5 (Homo sapiens) | OR56B1 (Homo sapiens) | OR56B4 (Homo sapiens) | OR5A1 (Homo sapiens) | OR5A2 (Homo sapiens)

C=CCOC(=O)Cc1ccccc1
inactive: OR56A1 (Homo sapiens) | OR56A3 (Homo sapiens) | OR56A5 (Homo sapiens) | OR56B1 (Homo sapiens) | OR56B4 (Homo sapiens) | OR5A1 (Homo sapiens) | OR5A1 D183N | OR5A2 (Homo sapiens)
